Test results: publication PMC9071996 (RSC Advances, 2019)

Tests used:
[1] = test system: A549 cells; assay: MTS cytotoxicity assay, A549; assay type: cell-based; details: Homo sapiens, A549, 72 h, read-out: IC50 (μM) A549
Method in brief: (§1)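 MTS viability assay in A549, MDA-MB-231 and RPMI-8226 human cancer cells. All compounds were first screened at 10 and 50 μM. Compounds that crossed a set viability threshold in this screen went on to IC50 determination.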

[2] = test system: MDA-MB-231 cells; assay: Intracellular ROS level; assay type: cell-based, human
[3] = test system: RPMI-8226 cells; assay: MTS cytotoxicity assay, RPMI-8226; assay type: cell-based; details: Homo sapiens, RPMI-8226, 72 h, read-out: IC50 (μM) RPMI-8226
Method in brief: as §1

[4] = test system: MDA-MB-231 cells; assay: Cell cycle assay; assay type: cell-based, human; details: 72 h, control 56.86%
Method in brief: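 Test compound applied to MDA-MB-231 cells at 2.5, 5 and 10 μM for 72 h. Cells stained with propidium iodide, and DNA content measured by flow cytometry. Percentages of cells in each cell-cycle phase were calculated against an untreated control.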

[5] = test system: MDA-MB-231 cells; assay: Mitochondrial membrane potential assay; assay type: cell-based, human; details: 72 h, control 3.9%
Method in brief: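 Mitochondrial membrane potential measured by flow cytometry in MDA-MB-231 cells after 72 h with test compound at 2.5, 5 or 10 μM, against an untreated control. Red and green fluorescent populations were quantified. The green-fluorescent fraction was taken as cells with collapsed ΔΨm.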

[6] = test system: GES-1 cells; assay: MTS cytotoxicity assay, normal GES-1 cells; assay type: cell-based; details: Homo sapiens, GES1, 72 h, read-out: IC50 (μM) GES-1
[7] = test system: MDA-MB-231 cells; assay: Annexin V-APC/7-AAD apoptosis assay; assay type: cell-based, human; details: 72 h, control 1.98%
Method in brief: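 MDA-MB-231 cells exposed to test compound at 2.5, 5 or 10 μM for 72 h, with untreated cells as control. Cells then double-stained with Annexin V-APC and 7-AAD and analysed by flow cytometry. Annexin V+/7-AAD− cells scored as early apoptotic. 7-AAD-positive Annexin V+ cells scored as late apoptotic. Results shown as dot-plot quadrants and a histogram.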

[8] = test system: MDA-MB-231 cells; assay: MTS cytotoxicity assay, MDA-MB-231; assay type: cell-based; details: Homo sapiens, MDA-MB-231, 72 h, read-out: IC50 (μM) MBA-MD-231
Method in brief: as §1

[9] = test system: MDA-MB-231 cells; assay: Western blot of apoptosis related proteins; assay type: cell-based, human; details: 2.5, 5 and 10 μM, 72 h, vs control
Method in brief: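 Western blot on lysates of MDA-MB-231 cells treated for 72 h with test compound at 2.5, 5 and 10 μM, compared with untreated control. Proteins probed: Bcl-2, Bax, cytochrome C and caspase-3. β-actin served as internal reference, and band levels were analysed statistically.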

Structure (SMILES): CC12CCC(c3c(-c4ccc(Cl)cc4)nc(N)nc31)C2(C)C (stereo not drawn) [Compound 3f, 4-(4-Chlorophenyl)-8,9,9-trimethyl-5,6,7,8-tetrahydro-5,8-methanoquinazolin-2-amine]
- IC50 [1]: 7.65 ± 0.21 µM
- level of ROS (DCFH-DA positive cells) ([2]; 10.0 μM, 72 h, control 5.13%): 63.4%
- increase of ROS level in comparison to the control group ([2]; 10 μM, 63.4% vs control 5.13%): ~12 times
- IC50 [3]: 8.64 ± 0.24 µM
- percentage of cells in G0/G1 phase ([4]; 2.5 μM): 64.89%
- percentage of cells in G0/G1 phase ([4]; 5 μM): 78.02%
- percentage of cells in G0/G1 phase ([4]; 10 μM): 81.72%
- Percentage (%) green fluorescence (cells with a collapsed ΔΨm) ([5]; 2.5 μM): 10.4%
- Percentage (%) green fluorescence (cells with a collapsed ΔΨm) ([5]; 5 μM): 33.6%
- Percentage (%) green fluorescence (cells with a collapsed ΔΨm) ([5]; 10 μM): 53.2%
- IC50 [6]: > 50 µM
- Apoptosis rate (%) (total early and late) ([7]; 2.5 μM): 9.47%
- Apoptosis rate (%) (total early and late) ([7]; 10 μM): 57.9%
- IC50 [8]: 5 ± 0.14 µM
- expression of anti-apoptosis protein Bcl-2 [9]: downregulated dose-dependently
- expression of caspase-3 [9]: upregulation
- expression of cytochrome C [9]: upregulation
- expression of pro-apoptotic protein Bax [9]: up-regulated
